ChEMBL document CHEMBL2321840, “Synthesis and structure-activity relationships of indazole arylsulfonamides as allosteric CC-chemokine receptor 4 (CCR4) antagonists” (J Med Chem, 2013)
≈ marks a conversion by molar mass, not a printed value.

What was measured:
[1] = biological target: T1, C-X-C chemokine receptor type 2 (Homo sapiens, UniProt P25025); experiment: Antagonist activity at CXCR2 receptor (unknown origin) by [35S]GTPgammaS binding assay; format: functional
T1 sequence (P25025 whole entry): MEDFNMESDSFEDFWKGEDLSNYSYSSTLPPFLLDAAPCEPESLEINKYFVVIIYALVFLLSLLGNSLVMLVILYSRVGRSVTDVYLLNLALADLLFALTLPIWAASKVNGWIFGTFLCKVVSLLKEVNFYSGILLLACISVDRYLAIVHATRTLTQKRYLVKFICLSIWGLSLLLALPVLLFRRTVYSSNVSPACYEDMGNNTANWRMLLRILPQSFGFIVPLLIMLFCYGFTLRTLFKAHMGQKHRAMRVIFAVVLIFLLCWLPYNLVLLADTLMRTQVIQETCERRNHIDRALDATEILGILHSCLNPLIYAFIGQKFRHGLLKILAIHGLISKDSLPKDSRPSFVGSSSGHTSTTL

Rattus norvegicus [2] = experiment: Toxicity in rat administered for 7 days; format: organism-based; conditions: in vivo, 168 h
[3] = Kinetic solubility of the compound in PBS using DMSO at pH 7.4 by NMR analysis; format: physicochemical; conditions: read-out: Kinetic_solubility
Oryctolagus cuniculus [4] = species: Oryctolagus cuniculus; experiment: Cardiotoxicity in rabbit assessed as effect on contractility; format: toxicity
[5] = biological target: T2, C-C chemokine receptor type 4 (Homo sapiens, UniProt P51679); experiment: Antagonist activity at human recombinant CCR4 receptor expressed in CHO cell membranes by [35S]GTPgammaS binding assay; format: functional
T2 sequence (P51679 whole entry): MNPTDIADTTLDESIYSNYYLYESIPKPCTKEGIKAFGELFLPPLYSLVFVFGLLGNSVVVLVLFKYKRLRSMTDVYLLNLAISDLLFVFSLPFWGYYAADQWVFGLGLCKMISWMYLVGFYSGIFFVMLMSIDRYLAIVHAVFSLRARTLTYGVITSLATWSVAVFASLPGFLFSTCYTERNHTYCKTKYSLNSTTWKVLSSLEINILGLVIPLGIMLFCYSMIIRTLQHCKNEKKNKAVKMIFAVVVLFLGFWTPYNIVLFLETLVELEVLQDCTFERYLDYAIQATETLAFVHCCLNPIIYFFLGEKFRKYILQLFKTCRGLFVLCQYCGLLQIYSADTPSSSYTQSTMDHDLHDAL

[6] = Equilibrium solubility of the compound in Britton-Robinson buffer at pH 7 after 24 hrs by HPLC analysis; format: physicochemical
Procedure, shortened: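 Solid compound was equilibrated 24 h in Britton–Robinson buffer at the stated pH. Dissolved compound was quantified by HPLC.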

[7] = biological target: C-X-C chemokine receptor type 4 (Homo sapiens, UniProt P61073); experiment: Antagonist activity at CXCR4 receptor (unknown origin) by [35S]GTPgammaS binding assay; format: functional
Chain of C-X-C chemokine receptor type 4 (P61073 whole entry): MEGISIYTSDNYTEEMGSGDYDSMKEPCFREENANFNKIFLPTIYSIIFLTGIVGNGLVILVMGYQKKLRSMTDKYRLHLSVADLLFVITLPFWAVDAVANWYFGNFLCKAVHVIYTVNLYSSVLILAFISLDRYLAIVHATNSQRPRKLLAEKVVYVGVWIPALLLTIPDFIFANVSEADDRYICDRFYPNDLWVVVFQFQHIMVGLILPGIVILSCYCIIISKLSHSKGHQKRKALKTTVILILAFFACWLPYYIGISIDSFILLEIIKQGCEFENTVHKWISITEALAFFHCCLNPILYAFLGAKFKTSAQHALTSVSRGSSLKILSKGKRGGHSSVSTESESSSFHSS

[8] = Kinetic solubility of the compound by chemiluminescent nitrogen detection assay; format: physicochemical; conditions: read-out: Kinetic_solubility
in vivo = conditions: beagle, dog, iv, 0.5 mg/kg
Oryctolagus cuniculus [9] = species: Oryctolagus cuniculus; experiment: Cardiotoxicity in rabbit ventricular wedge assessed as cardiovascular issues upto 10 uM; format: toxicity, Cardiac ventricle
[10] = Plasma protein binding in CD rat by equilibrium dialysis technique; format: ADME, cell-free; conditions: read-out: PPB
Procedure, shortened: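 Rapid equilibrium dialysis in CD rat, beagle dog or human plasma, with compound at a nominal 1 μg/mL; n = 3.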

[11] = biological target: T3, C-X-C chemokine receptor type 3 (Homo sapiens, UniProt P49682); experiment: Antagonist activity at CXCR3 receptor (unknown origin) by [35S]GTPgammaS binding assay; format: functional
T3 sequence (P49682 whole entry): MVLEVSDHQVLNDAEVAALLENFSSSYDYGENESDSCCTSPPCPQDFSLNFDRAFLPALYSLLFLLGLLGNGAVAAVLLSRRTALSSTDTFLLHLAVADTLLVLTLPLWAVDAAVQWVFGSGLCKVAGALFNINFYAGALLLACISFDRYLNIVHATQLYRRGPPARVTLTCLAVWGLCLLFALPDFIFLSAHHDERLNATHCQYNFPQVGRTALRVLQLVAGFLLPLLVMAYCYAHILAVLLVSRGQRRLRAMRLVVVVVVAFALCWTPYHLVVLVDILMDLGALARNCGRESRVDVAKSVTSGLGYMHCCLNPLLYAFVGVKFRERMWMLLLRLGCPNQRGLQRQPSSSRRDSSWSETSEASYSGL

[12] = Oral bioavailability in Beagle dog at 1 mg/kg; format: ADME, organism-based, Canis lupus familiaris; conditions: in vivo
HepG2 = experiment: Cytotoxicity in human HepG2 cells assessed as effect on mitochondria; format: cell-based
[13] = Equilibrium solubility of the compound in fasted-state simulated intestinal fluid at pH 6.5 after 24 hrs by HPLC analysis; format: physicochemical
Procedure, shortened: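 Solid compound was equilibrated 24 h in the stated medium: water, SGF pH 1.6, FeSSIF pH 6.5, FaSSIF pH 6.5 or saline. Dissolved compound was quantified by HPLC.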

[14] = Oral bioavailability in CD rat at 1 mg/kg administered as suspension; format: ADME, organism-based; conditions: in vivo
Procedure, shortened: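 Rats received an oral suspension of wet bead-milled material (particle size <1 μm), dosed at 1, 10 and 30 mg/kg.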

[15] = Volume of distribution at steady state in Beagle dog at 0.5 mg/kg, iv; format: ADME, organism-based, Canis lupus familiaris; set-up: dose 0.5 mg/kg, route intravenous; conditions: beagle, in vivo, read-out: Vdss
Rattus norvegicus [16] = experiment: Toxicity in rat assessed as effect on body temperature at 30 to 300 mg/kg, po; format: organism-based; set-up: dose 30-300 mg/kg, route oral; conditions: in vivo
Procedure, shortened: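 Conscious rats were given oral doses of 30, 100 and 300 mg/kg. Body temperature, cardiovascular and electrocardiographic parameters were monitored.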

[17] = biological target: T4, C-C chemokine receptor type 1 (Homo sapiens, UniProt P32246); experiment: Antagonist activity at CCR1 receptor (unknown origin) by [35S]GTPgammaS binding assay; format: functional
T4 sequence (P32246 whole entry): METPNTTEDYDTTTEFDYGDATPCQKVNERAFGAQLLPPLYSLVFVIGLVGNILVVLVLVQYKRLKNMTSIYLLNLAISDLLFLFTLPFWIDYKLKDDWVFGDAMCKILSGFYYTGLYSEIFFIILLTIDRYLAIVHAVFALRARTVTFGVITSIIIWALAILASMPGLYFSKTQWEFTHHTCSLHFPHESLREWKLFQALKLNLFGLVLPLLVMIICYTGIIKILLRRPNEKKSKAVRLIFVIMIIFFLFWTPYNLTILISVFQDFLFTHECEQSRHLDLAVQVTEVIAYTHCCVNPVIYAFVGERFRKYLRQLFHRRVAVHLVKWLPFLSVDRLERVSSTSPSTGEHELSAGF

IC50 [1]: > 10 µM | solubility kinetic [3]: 270 µg/mL (≈ 492 µM) | IC50 [5]: 0.0398 µM | solubility thermodynamic at 24 h [6]: 10 µg/mL (≈ 18.2 µM) | IC50 [7]: > 10 µM | solubility kinetic [8]: ≥ 162 µg/mL | clearance (in vivo): 9 mL/min/kg | fraction unbound [10]: ≤ 0.01 | IC50 [11]: > 10 µM | bioavailability [12]: 97% | solubility thermodynamic at 24 h [13]: 10 µg/mL (≈ 18.2 µM) | bioavailability [14]: 53% | Vd [15]: 2.2 L/kg | IC50 [17]: > 10 µM
SMILES: COc1cccc2c1c(NS(=O)(=O)c1ccc(Cl)s1)nn2Cc1cccc(CNC(=O)C(C)(C)O)c1
Activity (Rattus norvegicus [2]): Non-toxic | Activity (Oryctolagus cuniculus [4]): Non-toxic | Activity (Oryctolagus cuniculus [9]): Non-toxic | Activity (HepG2): Non-toxic | Activity (Rattus norvegicus [16]): Non-toxic
